# High-throughput results deposited in PubChem BioAssay by several laboratories.
# Diaph inh CS = diaphorase inhibitors and chemical oxidizers, primary screen, counter-screen for diaphorase-coupled primary assays, biochemical, uHTS, resorufin fluorescence. diaphorase resazurin-to-resorufin fluorescence, NADH, 16 min; bacterial (C. kluyveri) enzyme, not human. inhibition, % at 20 µM. 190,000 tested, 0.69% active. AID 1217, 2008;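 active = primary screen inhibition at 20 µM above a set limit, cut at about 50% in these data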;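 note: plate controls were DMSO with full reaction for no effect and wells lacking NADH for full effect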
#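 Benchmarks: positive control wells lacking NADH, neutral wells with DMSO only. System: bacterial diaphorase enzyme (C. kluyveri). Input: 0.14 U/mL diaphorase, enzyme working solution. Detection: resorufin fluorescence, excitation 544 nm, emission 590 nm. Times: 16-min room-temperature incubation before reading.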
# ROMK mod = ROMK potassium channel modulators, primary screen, cell-based, thallium flux, MLSMR library; ATP-sensitive inward rectifier potassium channel 1 (Homo sapiens), P48048; Tet-inducible ROMK, thallium flux fluorescence; actives lie on both sides; B-score at 10 µM; 130,000 tested, 2% active; AID 1918, 2009;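 active = signal ratio slope over the read window, or its plate-corrected B-score, at least 3 SD from the plate mean, either direction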;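 note: B-score of the F/F0 ratio slope over 7 to 12 s after thallium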
# Target sequence (P48048 whole entry, looked up): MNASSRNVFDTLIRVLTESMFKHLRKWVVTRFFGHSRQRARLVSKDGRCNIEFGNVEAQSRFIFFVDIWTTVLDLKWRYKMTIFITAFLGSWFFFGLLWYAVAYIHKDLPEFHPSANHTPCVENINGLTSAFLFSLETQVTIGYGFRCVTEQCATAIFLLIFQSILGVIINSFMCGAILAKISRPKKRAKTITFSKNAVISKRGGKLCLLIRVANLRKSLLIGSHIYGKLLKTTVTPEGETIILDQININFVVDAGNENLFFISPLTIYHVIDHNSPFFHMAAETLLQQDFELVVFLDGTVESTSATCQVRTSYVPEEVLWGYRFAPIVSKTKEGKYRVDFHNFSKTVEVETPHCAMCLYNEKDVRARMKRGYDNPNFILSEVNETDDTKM
# Lmaj promast = Leishmania major promastigote growth inhibition, primary screen; Leishmania major promastigotes, resazurin fluorescence viability; inhibition, % at 10 µM; 200,000 tested, 9% active; in the data active = inhibition above about 50%;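 note: promastigotes grown with compound for 44 hours at 28 °C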
# Diaphorase act = compounds boosting diaphorase resazurin reduction – biochemical, uHTS, resorufin fluorescence, counter-screen for diaphorase-coupled primary assays, primary screen; Diaphorase/resazurin coupled assay, 16 min; stronger effect = higher value; 1 = vehicle wells, 0 = NADH-free wells; activation factor at 20 µM; 190,000 tested, 0.005% active; AID 1229, 2008;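 active = diaphorase activity raised at least twofold by the compound at 20 µM; inactive = activation factor below 2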
#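 test system = bacterial diaphorase enzyme (C. kluyveri) | quantity = enzyme 0.07 U/mL final | reagent = NADH substrate 0.114 mM plus resazurin dye 0.1 mM, final | incubation = 16 min enzyme reaction, ambient temperature | buffer or medium = HEPES pH 7.4 buffer with MgCl2 and Tween 20 | signal = fluorescence of resorufin, 544 nm excitation, 590 nm emission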
# KCC2 mod = KCC2 cotransporter modulators, thallium flux, primary screen, cell-based, HEK293 KCC2, FluoZin-2 fluorescence, MLSMR; Solute carrier family 12 member 5 (Homo sapiens), Q9H2X9; KCC2 cells, thallium flux FluoZin-2 fluorescence; 190,000 tested, 2.2% active; B-score of Tl+ flux slope (higher = more flux/activation; lower = inhibition) at 10 µM;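 active = thallium flux slope and its plate-corrected score both differing from the plate sample mean at a set confidence after two filtering rounds, in either direction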;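 note: slope of fluorescence scaled to starting intensity during 10 to 20 s after thallium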
# WT yeast gro inh = growth inhibition of WT strain, primary screen, mitochondrial fusion inhibitor project, WT and mutant strains, chemical genetic | mitochondrial fusion phenotypic screen | 190,000 tested, 2.1% active | inhibition, % at 10 µM | AID 1362, 2008; in the data active = inhibition above about 58%; tested in S. cerevisiae
# * hit, by the source's call; . = no result given. This is a sample that favours compounds with a hit; in the whole collection about 12% have one here.
SMILES,Diaph inh CS,ROMK mod,Lmaj promast,Diaphorase act,KCC2 mod,WT yeast gro inh
COC(=O)C(C(=O)OC)C(C[N+](=O)[O-])c1ccc(OC)c(OC)c1 (stereo not given),4,0.5,100*,1,-0.4,-7
Cc1ccc(C(C)C)c(OCCCN(C)Cc2ccccc2)c1,0,.,96*,1,-0.005,43
CCOc1cc(/C=N/NC(=S)Nc2ccccc2C(F)(F)F)ccc1OCC(=O)N1CCOCC1,21,0.0039,7,0.8,0.18,-1
Cc1ccccc1OCCC(=O)Nc1ccc(F)c(Cl)c1,0,0.092,68*,1,-1.6,24
N#CC(C#N)=C(N)CSc1cccc[n+]1[O-],-8,1.2,-4,1.1,0.11,-24
COc1cccc2cc(-c3csc(NC(=O)CCC(=O)NCCCN4CCC(C)CC4)n3)c(=O)oc12,.,.,.,.,-0.35,.
CCC1(CC)Cc2ccccc2C(CC(=O)N2CCOCC2)=N1,4,-0.68,1,1,-0.07,-2
CCN1CCN(c2nc3sc4c(c3c3ncnn23)CC(C)CC4)CC1 (stereo not given),11,.,6,0.9,0.41,-15
CCC(=O)Nc1cccc(NC(=S)NC(=O)c2ccccc2)c1,16,.,5,0.8,0.023,-9
Cc1ccc(-n2c(Cc3cccn3C)nnc2SCC(=O)NCc2ccc3c(c2)OCO3)cc1,17,.,2,0.8,-0.42,7
CC(C)(C)NC(=O)CSc1nc(N)c(-c2ccccc2)c(=O)[nH]1,2,-0.11,-2,1,0.18,-19
Cn1c(=O)c(Cc2ccccc2)c(O)c2ccccc21,10,.,-10,0.9,1,-32
COc1ccc2[nH]c(=O)c(NC(N)=S)nc2c1,2,.,15,1,-0.93,10
c1ccc(Cc2ccc(OCCCNC3CCCC3)cc2)cc1,8,-8e-05,100*,0.9,1.4,47
Cc1ccc(Cn2c(Cc3ccccc3)nc3ccccc32)cc1,15,.,13,0.8,.,71*
CCc1ccc(S(=O)(=O)NCc2csc(C)n2)s1,3,-0.05,-6,1,1.6,6
CCn1c(SCC(=O)Nc2nc(-c3ccc(C)cc3)cs2)nnc1-c1ccccc1O,23,0.41,100*,0.8,-1.4,0
Cc1cc(C)c(S(=O)(=O)N2CCN(c3ccc([N+](=O)[O-])c(-n4nc(C)cc4C)c3)CC2)c(C)c1,13,.,59*,0.9,.,14
N=C1/C(=C/c2cccs2)C(=O)N=C2SN=C(SCc3ccccc3)N12,14,.,-10,0.9,32*,24
CCN(CC)CCCNC(=O)CSc1c2c(nc3cc(Cl)ccc13)CCCC2,21,-0.23,100*,0.8,0.049,-5
Cc1ccc(S(=O)(=O)N2CCC(C(=O)NCCc3ccccc3)CC2)cc1,9,0.34,-2,0.9,.,16
COc1ccc(C(=O)Nc2oc(-c3ccccc3)c(-c3ccccc3)c2C#N)cc1,19,.,86*,0.8,0.13,13
COCCNC(=O)c1ccccc1NS(=O)(=O)c1ccc(Br)s1,19,.,1,0.8,.,1
O=C(Nn1c(-c2ccc(F)cc2)nc2ccccc2c1=O)C1CCCCC1,11,0.0053,1,0.9,.,15
CC1CCN(Cc2ccc(NC(=O)C3CCN(c4nnc(-n5cccc5)s4)CC3)cc2)CC1,-26,.,92*,1.3,-0.56,12
SMILES,Diaph inh CS,ROMK mod,Lmaj promast,Diaphorase act,KCC2 mod,WT yeast gro inh
CC1=C(C(=O)Nc2ccccn2)C(c2cn(C)nc2C)C2=C(CCCC2=O)N1 (stereo not given),4,.,-2,1,0.38,-10
CC1=CC(C)(C)n2c(O)c(N=N)c3cc(C)cc1c32,24,.,2,0.8,-1.5,21
O=C(O)C1CCN(C(=O)c2ccc(Cl)cc2)CC1,10,0.32,-6,0.9,-0.35,-12
CCc1ccccc1NC(=O)CN(C)C(=O)CSc1nnc(Nc2cccc(C)c2)s1,7,0.66,-2,0.9,-2,17
Cc1cc(S(=O)(=O)N2CCN(c3ccccc3C)CC2)ccc1F,17,.,-2,0.8,.,61*
O=C1CN(C(=O)c2ccc(Br)o2)C(c2ccccc2)c2cc(Cl)ccc2N1 (stereo not given),9,.,87*,0.9,.,22
COc1ccc2c(c1)C(C)=CC(C)(C)N2S(=O)(=O)c1ccc(C)cc1,24,0.16,98*,0.8,-1.5,45
CCCNC(=O)Nc1ccc(NC(C)=O)cc1,18,.,-4,0.8,0.11,9
CCc1cccc2c(C(=O)CSc3nncn3-c3ccccc3OC)c[nH]c12,2,0.75,8,1,-0.56,-10
Cc1cccc2cc(CN(Cc3ccccc3)C(=S)NCCCN(C)C)c(=O)[nH]c12,10,-3.7,78*,0.9,0.012,3
CCN(CC)CCNC(=O)c1ccc(N2CCCCC2)c(NS(=O)(=O)c2ccc(C)cc2)c1,8,.,101*,0.9,0.26,16
c1ccc(-c2ccc(C3=Nn4c(Cn5nnc6ccccc65)nnc4SC3)cc2)cc1,13,-0.58,8,0.9,-0.27,29
Clc1ccc(-c2nnnn2-c2ccc(Cl)c(Cl)c2)cc1Cl,14,-0.62,14,0.9,-0.51,79*
NNC(=O)c1ccc(N2CCc3ccccc32)c([N+](=O)[O-])c1,5,-0.69,19,1,0.59,-8
CN1CC=C2C(C#N)=C(N)C(C#N)(C#N)C(c3cccc(Cl)c3Cl)C2C1 (stereo not given),17,.,17,0.8,-1.4,10
COc1ccc(C(CCNCc2ccc(F)cc2)c2ccc(F)cc2)cc1 (stereo not given),-19,-3.1,72*,1.2,1.9,59*
CC(Sc1nc(C(C)(C)C)cc(-c2ccccc2)c1C#N)C(=O)Nc1ccccc1 (stereo not given),25,0.27,8,0.8,-0.72,-8
Cc1ccc(CNc2cc(-c3nn4c(C)nnc4s3)ccc2C)s1,24,-0.99,-1,0.8,0.37,25
NC(=O)c1sc(=S)n2c1[nH]c(=O)c1sccc12,31,-1,-4,0.7,0.14,-3
CCOc1ccc(NC(=O)C2CC(C)=C(C)CC2C(=O)O)cc1 (stereo not given),4,0.28,81*,1,0.63,1
CCCc1nnc(SCC(=O)N2CCOCC2)n1CC1CCCO1 (stereo not given),13,.,-4,0.9,0.46,-4
Cc1cccc(-c2n[nH]c(=S)n2Cc2ccccc2)c1,3,0.027,-8,1,2.3,72*
COc1ccc(NS(=O)(=O)c2ccc(C)c(NC(=O)NC3CCCCC3)c2)cc1,12,.,99*,0.9,0.069,2
Cc1c(C(=O)O)c(=S)sn1CCOc1ccccc1,34,1.6,-14,0.7,-2.5*,-14
